According to ChEMBL document CHEMBL3861960, “Leoligin, the Major Lignan from Edelweiss (Leontopodium nivale subsp. alpinum), Promotes Cholesterol Efflux from THP-1 Macrophages” (J Nat Prod, 2016):
Active and inactive are the calls of the source. The rule behind the calls is not given here.

How the values were obtained:
THP-1 [1] = assay: Effect on DNHD1 protein expression in human THP1 cells at 10 uM after 24 hrs by proteome analysis relative to control; assay type: functional
Summary of the method: (§1)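 PMA-differentiated THP-1 macrophages given 10 μM compound or DMSO for 24 h, then lysed in TRIzol. Proteins reduced with DTT, alkylated with iodoacetamide, digested with trypsin (1:50 w/w) for 16 h at 30 °C. Biological replicates pooled, analysed by LC-MS/MS on an Orbitrap Velos Pro with a 4 h gradient, FDR ≤0.05. Only unique peptides used; log2 peptide ratios averaged per protein and tested by one-sample t test versus vehicle.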

THP-1 [2] = assay: Effect on CUL7 protein expression in human THP1 cells at 10 uM after 24 hrs by proteome analysis relative to control; assay type: functional; summary of the method: as §1
THP-1 [3] = assay: Effect on TOMM20 protein expression in human THP1 cells at 10 uM after 24 hrs by proteome analysis relative to control; assay type: functional; summary of the method: as §1
THP-1 [4] = assay: Effect on MCM8 protein expression in human THP1 cells at 10 uM after 24 hrs by proteome analysis relative to control; assay type: functional; summary of the method: as §1
THP-1 [5] = assay: Effect on MGA protein expression in human THP1 cells at 10 uM after 24 hrs by proteome analysis relative to control; assay type: functional; summary of the method: as §1
THP-1 [6] = assay: Effect on EVI2B protein expression in human THP1 cells at 10 uM after 24 hrs by proteome analysis relative to control; assay type: functional; summary of the method: as §1
THP-1 [7] = assay: Effect on HIST1H2AB protein expression in human THP1 cells at 10 uM after 24 hrs by proteome analysis relative to control; assay type: functional; summary of the method: as §1
THP-1 [8] = assay: Effect on CPA3 protein expression in human THP1 cells at 10 uM after 24 hrs by proteome analysis relative to control; assay type: functional; summary of the method: as §1
THP-1 [9] = assay: Effect on of ABCA1 protein expression in human THP1 cells at 10 uM after 24 hrs by proteome analysis relative to control; assay type: functional
THP-1 [10] = assay: Effect on SPCS1 protein expression in human THP1 cells at 10 uM after 24 hrs by proteome analysis relative to control; assay type: functional; summary of the method: as §1
[11] = Upregulation of ABCG1 protein expression in human THP1 cells at 10 uM after 24 hrs by Western blot method; assay type: functional, cell-based; conditions: THP-1
Summary of the method: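 PMA-differentiated THP-1 macrophages (200 nM PMA, 72 h) exposed to 10 μM agent or DMSO vehicle for 24 h. Lysis in NP40 buffer with protease inhibitors, then Bradford protein assay. 20 μg protein run on SDS-PAGE, blotted to PVDF and probed with anti-ABCG1, β-actin as reference. ECL band densitometry from four independent experiments.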

THP-1 [12] = assay: Effect on DBI protein expression in human THP1 cells at 10 uM after 24 hrs by proteome analysis relative to control; assay type: functional; summary of the method: as §1
THP-1 [13] = assay: Effect on CDK12 protein expression in human THP1 cells at 10 uM after 24 hrs by proteome analysis relative to control; assay type: functional; summary of the method: as §1
THP-1 [14] = assay: Effect on CD44 protein expression in human THP1 cells at 10 uM after 24 hrs by proteome analysis relative to control; assay type: functional; summary of the method: as §1
THP-1 [15] = assay: Effect on MYL12A protein expression in human THP1 cells at 10 uM after 24 hrs by proteome analysis relative to control; assay type: functional; summary of the method: as §1
THP-1 [16] = assay: Effect on SHMT1 protein expression in human THP1 cells at 10 uM after 24 hrs by proteome analysis relative to control; assay type: functional; summary of the method: as §1
THP-1 [17] = assay: Effect on RAB4A protein expression in human THP1 cells at 10 uM after 24 hrs by proteome analysis relative to control; assay type: functional; summary of the method: as §1
THP-1 [18] = assay: Effect on SDE2 protein expression in human THP1 cells at 10 uM after 24 hrs by proteome analysis relative to control; assay type: functional; summary of the method: as §1
THP-1 [19] = assay: Effect on MAN2A1 protein expression in human THP1 cells at 10 uM after 24 hrs by proteome analysis relative to control; assay type: functional; summary of the method: as §1
THP-1 [20] = assay: Effect on PLAUR protein expression in human THP1 cells at 10 uM after 24 hrs by proteome analysis relative to control; assay type: functional; summary of the method: as §1
THP-1 [21] = assay: Effect on DNAH9 protein expression in human THP1 cells at 10 uM after 24 hrs by proteome analysis relative to control; assay type: functional; summary of the method: as §1
THP-1 [22] = assay: Effect on PTPRC protein expression in human THP1 cells at 10 uM after 24 hrs by proteome analysis relative to control; assay type: functional; summary of the method: as §1
THP-1 [23] = assay: Effect on HIST2H2AC protein expression in human THP1 cells at 10 uM after 24 hrs by proteome analysis relative to control; assay type: functional; summary of the method: as §1
THP-1 [24] = assay: Effect on NCSTN protein expression in human THP1 cells at 10 uM after 24 hrs by proteome analysis relative to control; assay type: functional; summary of the method: as §1
[25] = Upregulation of ABCG1 mRNA expression in human THP1 cells at 10 uM after 24 hrs by qPCR method relative to control; assay type: functional, cell-based; conditions: THP-1
Summary of the method: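 THP-1 macrophages treated for 24 h with 10 μM compound, 10 μM pioglitazone or DMSO. Total RNA extracted and converted to cDNA; ABCA1 or ABCG1 measured by SYBR Green qPCR and expressed relative to 18S. Mean ± SD of four independent experiments; one-way ANOVA with Bonferroni test against DMSO.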

THP-1 [26] = assay: Effect on CELSR3 protein expression in human THP1 cells at 10 uM after 24 hrs by proteome analysis relative to control; assay type: functional; summary of the method: as §1

C/C=C(/C)C(=O)OC[C@H]1[C@@H](Cc2ccc(OC)c(OC)c2)CO[C@@H]1c1ccc(OC)c(OC)c1
fold change (FC) (THP-1 [1]): 0.6
fold change (FC) (THP-1 [2]): 0.6
fold change (FC) (THP-1 [3]): 1.6
fold change (FC) (THP-1 [4]): 0.5
fold change (FC) (THP-1 [5]): 1.7
fold change (FC) (THP-1 [6]): 2.3
fold change (FC) (THP-1 [7]): 0.6
fold change (FC) (THP-1 [8]): 1.7
fold change (FC) (THP-1 [9]): 1.1
fold change (FC) (THP-1 [10]): 1.6
Activity [11]: Active
fold change (FC) (THP-1 [12]): 1.6
fold change (FC) (THP-1 [13]): 1.5
fold change (FC) (THP-1 [14]): 1.8
fold change (FC) (THP-1 [15]): 2.2
fold change (FC) (THP-1 [16]): 1.8
fold change (FC) (THP-1 [17]): 1.9
fold change (FC) (THP-1 [18]): 0.6
fold change (FC) (THP-1 [19]): 2
fold change (FC) (THP-1 [20]): 1.5
fold change (FC) (THP-1 [21]): 0.4
fold change (FC) (THP-1 [22]): 1.7
fold change (FC) (THP-1 [23]): 0.6
fold change (FC) (THP-1 [24]): 1.7
fold change (FC) [25]: 3.8
fold change (FC) (THP-1 [26]): 1.6
